Results on two compounds are retold here after ChEMBL document CHEMBL2321752, “A potent and highly efficacious Bcl-2/Bcl-xL inhibitor” (J Med Chem, 2013).

Molecules are shown by their SMILES. Calls of active or inactive are those of the source. The calls are words filed in the database; no cut-off is given here.

Series [1] has as its system Mus musculus. Kind of series: Toxicity in SCID mouse 15 mg/kg, iv administered 5 days per week for 2 weeks. It is filed as organism-based. The arrangement: dose 15 mg/kg, route intravenous. Particulars: in vivo. The procedure, abridged: (§1)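 Tolerability run in non-tumor-bearing SCID mice. Compound given intravenously at 15 or 25 mg/kg, daily, 5 days a week for 2 weeks. Weight loss and other signs of toxicity were followed during and after treatment, and the maximum tolerated dose was set from weight loss.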

In series [2] the test system is NCI-H146. Kind of series: Induction of apoptosis in human NCI-H146 cells xenografted in SCID mouse assessed as increase in PARP cleavage at 15 mg/kg, iv after 3 to 6 hrs by Western blotting analysis. The series is classed as functional, organism-based. The arrangement: dose 15 mg/kg. The procedure, abridged:
(§2)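 SCID mice bearing subcutaneous H146 xenografts of about 100 mm³ got a single intravenous dose of 15 mg/kg or vehicle. Tumors were harvested at 3, 6 or 24 h. Western blot then measured total and cleaved PARP and caspase-3.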
In general terms: In xenograft studies the graft and the host belong to different species.

The target of series [3] is Apoptosis regulator Bcl-2 (Homo sapiens, UniProt P10415). Kind of series: Binding affinity to BCL2 (unknown origin) after 2 hrs by fluorescence polarization assay. The procedure, abridged:
(§3)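 Competitive FP binding assay. Preformed protein/fluorescent probe complexes were used at 1.5/1 nM for Bcl-2, 10/2 nM for Bcl-xL and 20/2 nM for Mcl-1. These were mixed with serially diluted inhibitor and shaken gently for 2 h at room temperature before millipolarization was read. IC50 came from nonlinear regression, and Ki was calculated from IC50.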

Series [4] is described as follows: Cytotoxicity against human NCI-H146 cells assessed as growth inhibition after 4 days by WST assay. Particulars: NCI-H146, 96 h. It is filed as functional, cell-based.
Series [5] addresses Bcl-2-like protein 1 (Homo sapiens, UniProt Q07817). Kind of series: Binding affinity to BCL-XL (unknown origin) after 2 hrs by fluorescence polarization assay. An outline of the steps:
as §3
A general note: In fluorescence polarisation assays a small probe gives low polarisation when free and higher when bound to something large.

A short description of series [6]: Toxicity in iv dosed SCID mouse assessed as weight loss administered 5 days per week for 2 weeks. It is filed as organism-based. As to conditions: in vivo. The procedure, abridged:
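Maximum tolerated dose study in SCID mice. Compound was given intravenously at 15 or 25 mg/kg, daily, 5 days a week for 2 weeks. Body weight loss and other signs of toxicity were monitored during and after treatment.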

Series [7] concerns Mus musculus. Kind of series: Toxicity in SCID mouse assessed as weight loss at 15 mg/kg, iv administered 5 days per week for 2 weeks relative to control. It is filed as organism-based. More on the design: dose 15 mg/kg, route intravenous. Particulars: in vivo. The procedure, abridged:
as §1

Series [8] deals with NCI-H1963. Kind of series: Cytotoxicity against human NCI-H1963 cells assessed as growth inhibition after 4 days by WST assay. It is filed as functional, cell-based. As to conditions: NCI-H1963, 96 h. An outline of the steps:
(§4)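 Human small-cell lung cancer line from ATCC, kept in RPMI-1640 with 10% FBS. Cells were exposed to serial compound concentrations for 4 days. WST-8 dye was then added for a further 1–2 h and absorbance read at 450 nm. IC50 was derived from absorbance of treated versus untreated cells. At least three independent experiments per cell line; standard deviation reported.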

The test system of series [9] is NCI-H146. Kind of series: Antitumor activity against human NCI-H146 cells xenografted in SCID mouse assessed as tumor regression at 15 mg/kg, iv administered 5 days per week for 2 weeks. The series is classed as functional, organism-based. The arrangement: dose 15 mg/kg. The procedure, abridged:
(§5)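 H146 cells (5×10^6, with Matrigel) implanted subcutaneously on the dorsal side of SCID mice, one tumor per mouse. Mice with tumors of 100–150 mm³ were randomized into groups of 8, mean volume 126 mm³. Vehicle or compound given intravenously at 15 mg/kg, daily, 5 days/week for 2 weeks. Tumor volume was followed over time.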

In series [10] the test system is Mus musculus. Kind of series: Toxicity in SCID mouse assessed as weight loss at 25 mg/kg, iv administered 5 days per week for 2 weeks relative to control. It is filed as organism-based. More on the design: dose 25 mg/kg, route intravenous. Particulars: in vivo. The procedure, abridged: as §1
Series [11] deals with NCI-H1417. Kind of series: Cytotoxicity against human NCI-H1417 cells assessed as growth inhibition after 4 days by WST assay. It is filed as functional, cell-based. Particulars: NCI-H1417, 96 h. An outline of the steps: as §4
Series [12] deals with NCI-H146. Kind of series: Induction of apoptosis in human NCI-H146 cells xenografted in SCID mouse assessed as increase in caspase-3 cleavage at 15 mg/kg, iv after 3 to 6 hrs by Western blotting analysis. It is filed as functional, organism-based. More on the design: dose 15 mg/kg. An outline of the steps:
as §2

Series [13] concerns NCI-H187. Kind of series: Cytotoxicity against human NCI-H187 cells assessed as growth inhibition after 4 days by WST assay. Particulars: NCI-H187, 96 h. It is filed as functional, cell-based. An outline of the steps: as §4
The target in series [14] is Induced myeloid leukemia cell differentiation protein Mcl-1 (Homo sapiens, UniProt Q07820). Kind of series: Binding affinity to MCL1 (unknown origin) after 2 hrs by fluorescence polarization assay. An outline of the steps:
as §3

For series [15], the system named is Mus musculus. Kind of series: Toxicity in SCID mouse xenografted with human NCI-H146 cells 15 mg/kg, iv administered 5 days per week for 2 weeks. Particulars: in vivo. The arrangement: dose 15 mg/kg, route intravenous. It is filed as organism-based. An outline of the steps:
(§6)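 SCID mice carried subcutaneous H146 xenografts, 8 per group, starting mean tumor volume 126 mm³. Dosing was intravenous at 15 mg/kg, daily, 5 days/week for 2 weeks. Body weight and other signs of toxicity were monitored during and after treatment.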

Series [16] relates to Mus musculus. Kind of series: Toxicity in SCID mouse xenografted with human NCI-H146 cells assessed as weight loss at 15 mg/kg, iv administered 5 days per week for 2 weeks. Particulars: in vivo. The arrangement: dose 15 mg/kg, route intravenous. It is filed as organism-based. An outline of the steps: as §6
Series [17] can be described thus: Antitumor activity against human NCI-H146 cells xenografted in SCID mouse assessed as tumor volume at 15 mg/kg, iv administered 5 days per week for 2 weeks measured on day 117 (reference value: 130 mm'3). It is filed as functional. The procedure, abridged:
as §5

Series [18] has as its system NCI-H146. Kind of series: Antitumor activity against human NCI-H146 cells xenografted in SCID mouse assessed as tumor regression at 15 mg/kg, iv administered 5 days per week for 2 weeks measured on day 62. The series is classed as functional, organism-based. The arrangement: dose 15 mg/kg. An outline of the steps: as §5

Chain of Apoptosis regulator Bcl-2 (P10415 whole entry): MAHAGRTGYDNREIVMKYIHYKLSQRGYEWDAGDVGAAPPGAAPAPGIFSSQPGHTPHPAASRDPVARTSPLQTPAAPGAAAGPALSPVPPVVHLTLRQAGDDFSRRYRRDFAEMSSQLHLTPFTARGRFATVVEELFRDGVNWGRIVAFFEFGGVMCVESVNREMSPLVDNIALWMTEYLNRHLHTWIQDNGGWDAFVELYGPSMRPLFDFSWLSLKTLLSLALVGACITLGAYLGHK
Chain of Bcl-2-like protein 1 (Q07817 whole entry): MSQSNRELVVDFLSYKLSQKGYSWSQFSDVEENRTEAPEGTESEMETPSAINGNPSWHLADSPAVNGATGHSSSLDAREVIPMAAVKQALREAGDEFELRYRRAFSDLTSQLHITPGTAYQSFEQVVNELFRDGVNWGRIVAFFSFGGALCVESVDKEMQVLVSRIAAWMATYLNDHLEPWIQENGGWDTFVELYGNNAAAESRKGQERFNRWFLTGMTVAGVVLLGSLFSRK
Chain of Induced myeloid leukemia cell differentiation protein Mcl-1 (Q07820 whole entry): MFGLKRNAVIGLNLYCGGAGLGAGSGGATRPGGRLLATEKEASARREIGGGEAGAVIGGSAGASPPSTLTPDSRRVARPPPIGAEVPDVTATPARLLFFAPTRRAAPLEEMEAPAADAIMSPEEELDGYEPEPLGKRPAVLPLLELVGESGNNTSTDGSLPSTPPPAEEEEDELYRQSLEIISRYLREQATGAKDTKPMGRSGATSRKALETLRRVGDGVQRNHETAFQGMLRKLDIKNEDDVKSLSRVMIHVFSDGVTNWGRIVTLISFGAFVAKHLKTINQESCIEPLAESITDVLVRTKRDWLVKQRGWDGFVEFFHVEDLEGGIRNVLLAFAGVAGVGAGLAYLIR

The IC50 is the concentration needed to halve the response being measured. For `CCn1c(C)c(C(=O)NS(C)(=O)=O)c(-c2cccc(N3CCN(c4ccc(NS(=O)(=O)c5ccc(N[C@H](CCN(C)C)CSc6ccccc6)c([N+](=O)[O-])c5)cc4)CC3)c2)c1-c1ccc(Cl)cc1`, the results for the Activity entry in series [1], in [7] and in series [10] were “Non-toxic”, below 5% and 10%, respectively. Further, the outcome in [2], in series [9] and in series [12] was Active. Further, the IC50 in series [3] came to 1.8 nM; in series [4], 4.8 nM; in [5] it was 7 nM; in series [8], 8.2 nM; in [11], 11.1 nM; in [13] it was 7.9 nM. Besides, in series [14], the IC50 was above 2000 nM. The MTD at 2 weeks in series [6] came out at 15 mg/kg.
Broadly, the Ki is a dissociation constant, usually derived from enzyme kinetics or from competition with a known ligand. The low end stands for higher affinity, the high end for lower affinity. As for `Cc1c(C(=O)NS(C)(=O)=O)c(-c2cccc(N3CCN(c4ccc(NS(=O)(=O)c5ccc(N[C@H](CCN(C)C)CSc6ccccc6)c([N+](=O)[O-])c5)cc4)CC3)c2)c(-c2ccc(Cl)cc2)n1C(C)C`, the Activity entry is reported as “Non-toxic” in series [1]; “Non-toxic” in [15]; “Non-toxic” in series [16]; below 5% in series [7]; 47 mm3 in [17]; 10% in series [10]. The result in series [2], in series [18], in series [9] and in [12] was Active. Further, the IC50 in [3] was 1.8 nM; in series [4], 1.3 nM; in series [5], 6.9 nM; in series [8], 1 nM; in series [11] it was 2.3 nM; in series [13], 1.4 nM. In series [14], this compound came in with an IC50 above 2000 nM. Also, the Ki in [3] and in series [5] was below 1 nM in each case. In [6], the MTD at 2 weeks turned out to be 15 mg/kg.
